# Screening results (PubChem)
# An excerpt weighted towards active compounds, which were near 1.2% of everything screened.
# Glyco luc inh: blocks N-linked glycosylation in D54 reporter cells; D54 ERlucT glycosylation luciferase reporter, 24 h; percent of 100 nM tunicamycin response; reporter increase, % at 12.5 µM; 0.23% of 360,000 active;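 active means mean luciferase reporter signal, scaled so untreated is 0 and the glycosylation-blocking control 100, at or above a set limit in every replicate; inconclusive means mean reaches the limit but not every replicate does; inactive means mean below the limit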;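 further: luciferase carries N-glycosylation sites so blocking glycosylation raises the light; 0% = median of neutral control wells and 100% = median of 100 nM tunicamycin wells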
# FN deposition inh: fibronectin deposition inhibition; 0.086% of 350,000 active; AID 743247; AH1F fibroblasts, Alexa488-fibronectin deposition fluorescence, overnight; inhibition, % at 12.6 µM;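 active means mean inhibition across replicates of 30% or more, regardless of how many single replicates reach that level; inconclusive means mean under 30% yet at least half of replicates reach 30%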;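 further: positive control wells lacked labelled fibronectin entirely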
#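 Material – AH1F fibroblast monolayer, labelled fibronectin deposition · Reagent – labelled fibronectin 24 nM · Timing – 1 h adhesion, overnight exposure · Measured by – fluorescence at 485 nm excitation, 525 nm emission · Read-out – inhibition of fibronectin deposition signal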
# RAD54 branch: inhibitors of human RAD54 branch migration. Q92698. inhibition, % at 10.4 µM. RAD54 Holliday junction branch migration, FAM/BHQ fluorescence. 0.14% of 360,000 active. AID 602329;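 active means mean normalized replicate activity at least 40 and at least half of replicates scoring 40 or more; inconclusive means only one of the two criteria met; inactive means mean below 40 and under half of replicates reaching 40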;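 further: 0% = median of neutral control wells and 100% = median of positive control wells; inhibitors cause a drop in the FAM fluorescence signal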
# NSD2 HMT inh: blocks human histone methyltransferase NSD2; 0.54% of 310,000 active; AID 743445; inhibition, % at 12.5 µM; NSD2 peptide methylation, AlphaScreen, 120 min; in the data active means inhibition above about 50%
# RAD52 inh: blocks human RAD52 DNA annealing | inhibition, % at 18.7 µM | recombinant RAD52 DNA annealing, FRET fluorescence | P43351 | 0.46% of 360,000 active;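 active means every replicate showing at least 50% inhibition; inconclusive means mean inhibition at least 50% but not in every replicate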
# MLL AF4-AF9 inh: inhibitors of human MLL-AF4/AF9 interaction; 0.47% of 350,000 active; AlphaScreen, biotin-AF4 peptide binding to FLAG-AF9; inhibition, % at 10 µM; AID 651704;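 active means every replicate reaching a set inhibition limit, whatever the replicate mean, cut at about 25% in these data; inconclusive means mean inhibition reaches that limit but some replicates miss it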;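 further: 0% = plate neutral control median and 100% = total signal loss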
# Target sequence (P42568 whole entry, looked up): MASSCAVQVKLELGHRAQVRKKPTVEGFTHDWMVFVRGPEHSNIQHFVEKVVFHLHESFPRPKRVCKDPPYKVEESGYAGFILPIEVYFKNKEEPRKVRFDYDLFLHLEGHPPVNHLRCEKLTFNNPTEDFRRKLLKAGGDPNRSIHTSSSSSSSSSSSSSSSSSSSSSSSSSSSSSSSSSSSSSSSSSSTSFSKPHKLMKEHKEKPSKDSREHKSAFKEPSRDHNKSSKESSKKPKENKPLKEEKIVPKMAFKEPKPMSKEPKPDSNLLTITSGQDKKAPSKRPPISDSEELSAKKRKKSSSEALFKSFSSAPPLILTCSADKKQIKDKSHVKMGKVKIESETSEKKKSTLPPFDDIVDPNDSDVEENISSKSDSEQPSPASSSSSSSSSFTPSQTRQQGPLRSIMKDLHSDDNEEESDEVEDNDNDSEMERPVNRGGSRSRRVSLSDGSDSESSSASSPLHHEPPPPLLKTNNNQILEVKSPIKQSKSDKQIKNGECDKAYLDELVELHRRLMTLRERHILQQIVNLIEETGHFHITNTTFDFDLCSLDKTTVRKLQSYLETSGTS
# DNA binder FP: binds DNA, flagging false RAD52 inhibitor hits | 8% of 1,000 active | Salmon sperm DNA/acridine orange FP displacement, DNA binding | shares compounds with RAD52 inh | AC50, µM | AID 652128;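 active means fitted half-maximal concentration for signal loss at or below twice the highest dose tested, in every separate run, actives reach about 64 µM in these data; inconclusive means runs disagree, or flat partial signal loss, or poor fit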
# Alpha artifact: interferes with AlphaScreen signal, flagging NSD2 false positives | AlphaScreen artifact counterscreen, preloaded methylated H4 peptide | shares compounds with NSD2 HMT inh | AC35, µM (top dose mostly 10 µM), for the others: top-dose activity change, negative = signal loss | 9.4% of 1,500 active | AID 1053174; call rule not given here
# * marks the source's active call; other numbers are inactive results; i = inactive; u = inconclusive; x = no result given; + = active, no number; ! = repeats disagree.
SMILES,Glyco luc inh,FN deposition inh,RAD54 branch,NSD2 HMT inh,RAD52 inh,MLL AF4-AF9 inh,Alpha artifact,others
O=C(Cc1ccccn1)N1CCCCN2[C@H](CO)[C@H](c3ccc(-c4ccccc4F)cc3)[C@@H]2C1,x,x,6,x,5,-5,x,
COC(=O)[C@H]1[C@H](CO)[C@H]2Cn3c(ccc(C4=CCCCC4)c3=O)[C@@H]1N2C(=O)Cc1ccccn1,x,x,-3,x,-2,4,x,
C/C=C/c1ccc([C@H]2[C@H]3CN(C(=O)Cc4ccncc4)CCCCN3[C@H]2CO)cc1,x,x,-4,x,-29,-7,x,
NCCc1cc(O)c(O)cc1O,1,-8,-3,x,90*!,7,x,DNA binder FP=i
COC(=O)[C@@H]1[C@@H](CO)[C@@H]2Cn3c(ccc(-c4ccccc4)c3=O)[C@H]1N2CC1CC1,x,x,-5,x,8,0,x,
CCCCCSc1cc(OC)c(CCNC)cc1OC,1,x,4,61*,x,x,-17%,
CC(C)c1ccc(N2C(=O)NC(=O)/C(=C\C=C\c3ccco3)C2=O)cc1,x,0,x,94*,-300,0,-8%,
COc1ccc(N2C(=O)NC(=O)/C(=C/c3ccc([N+](=O)[O-])s3)C2=O)cc1,2,1,-7,32,i,x,x,
O=C1NC(=O)N(c2ccccc2)C(=O)/C1=C/c1ccoc1,2,4,-40,51*,-388,-2,-6%,
Clc1ccc2sc(C3CCNCC3)nc2c1,-5,-4,4,13,56*,-17,x,DNA binder FP=i
Cn1c(=O)[nH]c2nncnc2c1=O,-8,2,x,54*,-9,1,-3%,
COc1ccc(CCN)cc1O,4,4,-16,x,-6,-2,x,
CCn1nc(-c2cccs2)nc2c(=O)n(C)c(=O)nc1-2,-18,x,u,x,x,x,x,
COC(=O)[C@@H]1[C@@H](CO)[C@@H]2Cn3c(ccc(C4=CCCCC4)c3=O)[C@H]1N2C(=O)CC1CC1,x,x,-6,x,-3,1,x,
COc1ccc(CN2C(=O)NC(=O)/C(=C\c3ccco3)C2=O)cc1,2,-2,-27,51*,-177,-3,-11%,
COc1ccc(CC2c3cc(OC)c(OC)cc3CCN2C)cc1O (stereo unspecified),2,-11,-11,x,-4,-1,x,
C/C=C/c1ccc([C@@H]2[C@@H](CO)N3CCCCN(C(=O)Cc4ccncc4)C[C@H]23)cc1,x,x,-2,x,-13,-12,x,
O=C(Cc1ccccn1)N1CCCCN2[C@H](CO)[C@H](c3ccc(Br)cc3)[C@H]2C1,x,x,-2,x,-21,-4,x,
CC(C)N1C(=O)/C(=C/C=C/c2ccco2)C(=O)N(Cc2ccco2)C1=O,30*,-3,-35,107*,x,x,8.5µM*,
CC=Cc1ccc2n(c1=O)C[C@@H]1[C@@H](CO)[C@H](C(=O)OC)[C@H]2N1C(=O)CC (mixture of isomers),x,x,-9,x,-2,0,x,
CCCCn1c(NC(=O)c2ccco2)c(C(=O)OCC)c2nc3ccccc3nc21,5,x,1,175*,x,x,2%,
COc1ccc(N2C(=O)NC(=O)/C(=C\c3ccc([N+](=O)[O-])s3)C2=O)cc1,-1,9,x,51*,i,-3,-2%,
CCCN1[C@@H]2c3ccc(-c4cccc(OC)c4)c(=O)n3C[C@H]1[C@H](CO)[C@H]2C(=O)OC,x,x,x,x,-10,-1,x,
CCCCNC(=O)c1c(N)n(Cc2ccc3c(c2)OCO3)c2nc3ccccc3nc12,-1,x,-1,68*,-148,0,-6%,
CN(C)C(CNC(=O)Cc1ccc(Br)cc1)c1ccccc1 (stereo unspecified),-1,4,3,53*,-19,-1,-7%,
SMILES,Glyco luc inh,FN deposition inh,RAD54 branch,NSD2 HMT inh,RAD52 inh,MLL AF4-AF9 inh,Alpha artifact,others
Fc1ccc(Cn2nnnc2C(c2ccc(Cl)cc2)N2CC=C(c3ccc(F)cc3)CC2)cc1 (stereo unspecified),-8,-13,-7,51*,-64,0,-1%,
O=C(c1cc2ccccc2oc1=O)N1CCC2(CC1)OCCO2,2,-3,x,65*,x,x,-4%,
COCCCn1c(N)c(C(=O)NCCC(C)C)c2nc3ccccc3nc21,3,-13,11,109*,x,x,5%,
CCCCn1c(N)c(C(=O)OCC2CCCO2)c2nc3ccccc3nc21 (stereo unspecified),11,x,11,83*,-30,-24,1%,
COC(=O)[C@H]1[C@H](CO)[C@H]2Cn3c(ccc(-c4cccc(C(=O)N(C)C)c4)c3=O)[C@@H]1N2CC1CC1,x,x,x,x,-3,-11,x,
CCn1nc(/C=C/c2ccccc2)nc2c(=O)n(C)c(=O)nc1-2,-19,x,x,+,-46,-9,-1%,
O=C1NC(=S)N(c2ccccc2)C(=O)/C1=C/c1ccco1,1,-3,-12,x,-171,-12,x,
O=C(NC1CN2CCC1CC2)c1cccc(Cl)c1 (stereo unspecified),-7,3,-5,-1,4,4,x,
CCC(=O)N1[C@@H]2c3ccc(-c4cccc(F)c4)c(=O)n3C[C@H]1[C@H](CO)[C@H]2C(=O)OC,x,x,-12,x,11,0,x,
COC(=O)c1nc(-c2ccc3c(n2)C(=O)C(N)=C(OC)C3=O)c(N)c(-c2ccc(OC)c(OC)c2O)c1C,6,-1,-8,55*,-6,12,-2%,
COC(=O)C1=Nc2ccccc2/C1=C\c1c(O)n(-c2ccc(Br)cc2)c(=O)[nH]c1=O,3,-4,x,61*,-28,-4,0%,
COc1cc(O)cc2c1C(=O)OC(C)CCCC(=O)CCC/C=C\2 (stereo unspecified),2,-4,-17,54*,-11,4,-1%,
CC(C)CC#Cc1ccc([C@H]2[C@H](CO)N3CCCCN(C(=O)Cc4ccccn4)C[C@@H]23)cc1,x,x,5,x,-4,x,x,
CCOC(=O)c1c(C)n(Cc2ccccc2)c2ccc(OCC(O)CNC(C)(C)C)cc12 (stereo unspecified),-6,5,22,13,52*,19,x,DNA binder FP=i
COc1cc(/C=C2/C(=O)NC(=O)N(c3ccccc3)C2=O)ccc1O,3,-2,x,7,-65,-5,x,
CCOc1cccc(N2C(=O)/C(=C/c3ccco3)C(=O)NC2=S)c1,0,-10,-1,123*,-177,-2,2.6µM*,
Cc1ccccc1-c1ccc([C@@H]2[C@H](CO)N3CCCCN(C(=O)Cc4ccccn4)C[C@@H]23)cc1,x,x,3,x,-18,2,x,
O=[N+]([O-])c1ccc(NC2CCCC2)c2ccncc12,0,x,x,9,x,x,x,
CCCN1[C@@H]2c3ccc(-c4ccc(OC)cc4)c(=O)n3C[C@H]1[C@H](CO)[C@H]2C(=O)OC,x,x,10,x,0,0,x,
COc1cc2c(cc1OC)-c1c3c(cc4c1[C@@H](C2)N(C)CC4)OCO3,u,0,104*,x,100*,20,x,DNA binder FP=i
COC(=O)C1=Nc2ccccc2/C1=C\c1c(O)n(-c2ccc(OC)cc2)c(=O)[nH]c1=O,-2,-1,6,3,x,x,x,
